Assay results as given in ChEMBL document CHEMBL2417424, “Synthesis, structure, and antibiotic activity of aryl-substituted LpxC inhibitors” (J Med Chem, 2013).
Converted amounts (≈) assume the structure as drawn.

Tests used:
Pseudomonas aeruginosa = assay: Antimicrobial activity against Pseudomonas aeruginosa PAO1 after 22 hrs by MTT assay; type: functional; conditions: PAO1, 22 h
Method in brief: (§1)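 Broth microdilution (modified NCCLS) in 96-well plates, LB medium with 5% DMSO; 2-fold compound series spanning 0.0005–1, 0.0025–5 or 0.024–50 µg/mL. Cells grown to OD600 0.6, diluted 100-fold, added to wells; 22 h at 37 °C, then MTT (1 mg/mL) 3 h at 37 °C. MIC = lowest concentration with no visible colour change; triplicate.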

Escherichia coli [1] = assay: Ratio of MIC for wild type Escherichia coli W3110 to MIC for Escherichia coli CMR300; type: functional
Escherichia coli [2] = assay: Antimicrobial activity against wild type Escherichia coli W3110 after 22 hrs by MTT assay; type: functional; conditions: W3110, 22 h; method in brief: as §1
Escherichia coli [3] = assay: Antimicrobial activity against Escherichia coli CMR300 after 22 hrs by MTT assay; type: functional; conditions: CMR300, 22 h; method in brief: as §1
Escherichia coli [4] = assay: Antimicrobial activity against Escherichia coli W3110PA after 22 hrs by MTT assay; type: functional; method in brief: as §1
Salmonella typhimurium = assay: Antimicrobial activity against Salmonella enterica typhimurium LT2 after 22 hrs by MTT assay; type: functional, Salmonella enterica subsp. enterica serovar Typhimurium; conditions: LT2, 22 h; method in brief: as §1
Vibrio cholerae = assay: Antimicrobial activity against Vibrio cholerae P4 after 22 hrs by MTT assay; type: functional; conditions: P4, 22 h
Method in brief: (§2)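 Broth microdilution in triplicate (modified NCCLS) in LB with 5% DMSO, using 2-fold compound series over 0.0005–1, 0.0025–5 or 0.024–50 µg/mL. Cells grown to OD600 0.6 were diluted 100-fold into the wells and incubated 22 h at 37 °C. A 1 mg/mL MTT solution was added for 3 h more at 37 °C. MIC = lowest concentration with no visible yellow-to-black colour change.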

Francisella novicida [5] = assay: Ratio of LPC-011 MIC to compound MIC for Francisella novicida U 112 after 22 hrs by MTT assay; type: functional, Francisella tularensis subsp. novicida
Francisella novicida [6] = assay: Antimicrobial activity against Francisella novicida U 112 after 22 hrs by MTT assay; type: functional, Francisella tularensis subsp. novicida; conditions: Francisella tularensis, U 112, 22 h; method in brief: as §2
[7] = biological target: T1, UDP-3-O-acyl-N-acetylglucosamine deacetylase (Escherichia coli K-12, UniProt P0A725); assay: Inhibition of Escherichia coli LpxC enzyme using UDP-3-O-[(R)-3-hydroxymyristoyl]-N-acetyl glucosamine and [gamma-32P] UDP-3-O-[(R)-3-hydroxymyristoyl]-N-acetylglucosamine as substrate after 1 to 4 hrs
T1 sequence (P0A725 whole entry): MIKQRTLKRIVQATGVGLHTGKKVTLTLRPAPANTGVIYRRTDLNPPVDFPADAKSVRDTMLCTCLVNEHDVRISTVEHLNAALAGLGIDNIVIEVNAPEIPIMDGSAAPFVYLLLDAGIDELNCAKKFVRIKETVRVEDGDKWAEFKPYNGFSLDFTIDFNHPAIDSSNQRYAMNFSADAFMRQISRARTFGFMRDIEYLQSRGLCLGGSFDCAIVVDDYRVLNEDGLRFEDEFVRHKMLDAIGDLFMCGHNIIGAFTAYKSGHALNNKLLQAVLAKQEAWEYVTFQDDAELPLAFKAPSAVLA

Klebsiella pneumoniae = assay: Antimicrobial activity against Klebsiella pneumoniae 43816 after 22 hrs by MTT assay; type: functional; conditions: Klebsiella pneumoniae, 43816, 22 h; method in brief: as §1
[8] = biological target: T2, UDP-3-O-acyl-N-acetylglucosamine deacetylase (Escherichia coli K-12) (UniProt P0A725); assay: Ratio of LPC-011 Ki to compound Ki for Escherichia coli LpxC enzyme
T2 sequence (whole entry): T1 sequence (P0A725 whole entry)

[9] = Ratio of MIC for Pseudomonas aeruginosa PAO1 to MIC for Escherichia coli W3110PA; type: functional

| Structure (SMILES) | MIC (Pseudomonas aeruginosa) [µg/mL] | Ratio (Escherichia coli [1]) | MIC (Escherichia coli [2]) [µg/mL] | MIC (Escherichia coli [3]) [µg/mL] | MIC (Escherichia coli [4]) [µg/mL] | MIC (Salmonella typhimurium) [µg/mL] | MIC (Vibrio cholerae) [µg/mL] | Ratio (Francisella novicida [5]) | MIC (Francisella novicida [6]) [µg/mL] | Ki [7] [nM] | MIC (Klebsiella pneumoniae) [µg/mL] | Ratio Ki [8] | Ratio [9] |
| --- | --- | --- | --- | --- | --- | --- | --- | --- | --- | --- | --- | --- | --- |
| Nc1ccc(C#CC#Cc2ccc(C(=O)N[C@H](C(=O)NO)[C@@H](O)c3ccc(O)cc3)cc2)cc1 | 1 (≈ 2.2 µM) | 43 | 0.13 (≈ 0.285 µM) | 0.003 (≈ 0.00659 µM) | 0.9 (≈ 1.98 µM) |  |  |  |  |  |  |  |  |
| C[C@](O)(c1c[nH]nn1)[C@H](NC(=O)c1ccc(C#CC#Cc2ccc(N)cc2)cc1)C(=O)NO | 0.5 (≈ 1.12 µM) |  | 0.06 (≈ 0.135 µM) | 0.004 (≈ 0.009 µM) | 0.5 (≈ 1.12 µM) | 0.1 (≈ 0.225 µM) | 0.03 (≈ 0.0675 µM) | 2 | 1 (≈ 2.25 µM) | 0.024 | 0.25 (≈ 0.562 µM) | 1.6 |  |
| C[C@@H](O)[C@H](NC(=O)c1ccc(C#CC#Cc2ccc(N)cc2)cc1)C(=O)NO | 0.32 (≈ 0.848 µM) | 30 | 0.03 (≈ 0.0795 µM) | 0.001 (≈ 0.00265 µM) | 0.32 (≈ 0.848 µM) | 0.024 (≈ 0.0636 µM) | 0.01 (≈ 0.0265 µM) |  | 2.5 (≈ 6.62 µM) |  | 0.13 (≈ 0.344 µM) |  |  |
| Nc1ccc(C#CC#Cc2ccc(C(=O)N[C@H](C(=O)NO)[C@H](O)c3ccc(O)cc3)cc2)cc1 | > 50 | 333 | 50 (≈ 110 µM) | 0.15 (≈ 0.329 µM) | > 50 |  |  |  |  |  |  |  |  |
| C[C@@H](O)[C@H](NC(=O)c1ccc(C#Cc2ccc(CN3CCOCC3)cc2)cc1)C(=O)NO | 1.6 (≈ 3.66 µM) |  | 0.2 (≈ 0.457 µM) | 0.01 (≈ 0.0229 µM) | 1.3 (≈ 2.97 µM) | 0.16 (≈ 0.366 µM) | 0.16 (≈ 0.366 µM) |  | 3.1 (≈ 7.09 µM) |  | 0.64 (≈ 1.46 µM) |  |  |
| Nc1ccc(C#CC#Cc2ccc(C(=O)N[C@@H](Cc3ccc(O)cc3)C(=O)NO)cc2)cc1 | 12.5 (≈ 28.4 µM) | 80 | 0.8 (≈ 1.82 µM) | 0.01 (≈ 0.0228 µM) | 4.7 (≈ 10.7 µM) |  |  |  |  |  |  |  | 3 |
| Nc1ccc(C#CC#Cc2ccc(C(=O)N[C@@H](Cc3c[nH]c4ccccc34)C(=O)NO)cc2)cc1 | > 50 | 208 | 12.5 (≈ 27 µM) | 0.06 (≈ 0.13 µM) | > 50 |  |  |  |  |  |  |  |  |
| C[C@@](O)(c1ccc(O)cc1)[C@H](NC(=O)c1ccc(C#CC#Cc2ccc(N)cc2)cc1)C(=O)NO | 5 (≈ 10.6 µM) | 62 | 0.5 (≈ 1.06 µM) | 0.008 (≈ 0.017 µM) | 3.2 (≈ 6.82 µM) |  |  |  |  |  |  |  |  |
| Nc1ccc(C#CC#Cc2ccc(C(=O)N[C@@H](Cc3c[nH]cn3)C(=O)NO)cc2)cc1 | 6.3 (≈ 15.2 µM) | 20 | 0.4 (≈ 0.967 µM) | 0.02 (≈ 0.0484 µM) | 6.3 (≈ 15.2 µM) |  |  |  |  |  |  |  |  |
| C[C@](O)(c1ccc(O)cc1)[C@H](NC(=O)c1ccc(C#CC#Cc2ccc(N)cc2)cc1)C(=O)NO | 0.7 (≈ 1.49 µM) | 300 | 0.03 (≈ 0.0639 µM) | 0.0001 (≈ 0.000213 µM) | 0.5 (≈ 1.06 µM) | 0.05 (≈ 0.106 µM) | 0.016 (≈ 0.0341 µM) | 2 | 0.63 (≈ 1.34 µM) | 0.024 | 0.16 (≈ 0.341 µM) | 1.6 |  |
| Nc1ccc(C#CC#Cc2ccc(C(=O)N[C@@H](Cc3ccccc3)C(=O)NO)cc2)cc1 | > 50 | 450 | 6.3 (≈ 14.9 µM) | 0.014 (≈ 0.0331 µM) | > 50 |  |  |  |  |  |  |  |  |
